Measured values from ChEMBL document CHEMBL1157578, “Design, synthesis, and biological evaluation of novel water-soluble triptolide derivatives: Antineoplastic activity against imatinib-resistant CML cells bearing T315I mutant Bcr-Abl” (Bioorg Med Chem, 2010).
pIC50: −log10 of the molar value. Active and inactive are the calls of the source. The rule behind the calls is not given here.

Key:
KBM5 [1] = assay: Cytotoxicity against imatinib-resistant human KBM5 cells harboring Bcr-Abl T315I mutant at 0.001 to 17 uM after 72 hrs by MTS assay; type: functional, cell-based
Method in brief: (§1)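 KBM5 (wild-type p210 Bcr-Abl) or KBM5-T315I cells in IMDM + 10% heat-inactivated FCS. The T315I subline was kept in 1 µM imatinib, removed 2–3 days before assay. Cells incubated 72 h with increasing concentrations. Viability by MTS at 490 nm, as percent of control; IC50 from dose–response curves.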

[2] = Cytotoxicity against imatinib-resistant human KBM5 cells harboring Bcr-Abl T315I mutant after 72 hrs by MTS assay; type: functional, cell-based; settings: KBM5, 72 h; method in brief: as §1
[3] = Cytotoxicity against human KBM5 cells harboring wild type Bcr-Abl after 72 hrs by MTS assay; type: functional, cell-based; settings: KBM5, 72 h; method in brief: as §1
[4] = Aqueous solubility in water; type: physicochemical; settings: buffer
KBM5 [5] = assay: Cytotoxicity against human KBM5 cells harboring wild type Bcr-Abl at 0.001 to 17 uM after 72 hrs by MTS assay; type: functional, cell-based; method in brief: as §1
[6] = Cytotoxicity against mouse 32D cells harboring wild type Bcr-Abl after 72 hrs by MTS assay; type: functional, cell-based
Method in brief: (§2)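 32D myeloid cells stably expressing wild-type or T315I Bcr-Abl, maintained in RPMI 1640 + 10% FBS. Treated with increasing concentrations for 72 h. Viability by MTS, optical density at 490 nm.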

[7] = Downregulation of Bcr-Abl mRNA level in human KBM5 cells harboring Bcr-Abl T315I mutant at 50 to 100 nM after 18 hrs by semi-quantitative RT-PCR analysis; type: functional, cell-based
Method in brief: (§3)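 KBM5 and KBM5-T315I cells exposed to 50 or 100 nM, or control medium, for 18 h. Bcr-Abl and GAPDH mRNA measured by semi-quantitative RT-PCR; products run on 1% agarose and stained with ethidium bromide.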

[8] = Cytotoxicity against imatinib-resistant mouse 32D cells harboring Bcr-Abl T315I mutant after 72 hrs by MTS assay; type: functional, cell-based; method in brief: as §2
[9] = Downregulation of Bcr-Abl protein level in mouse 32D cells harboring wild type Bcr-Abl after 18 hrs by Western blot analysis; type: functional, cell-based
Method in brief: (§4)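 Cells exposed for 18 h at the indicated concentrations. Whole-cell lysates made in RIPA buffer with phosphatase and protease inhibitors. Western blot for Bcr-Abl (c-Abl C-19), phospho-c-Abl Y245, phospho-RNA polymerase II, PARP, and actin as loading control.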

DU-145 = assay: Inhibition of RNA polymerase 2 in human DU145 cells assessed as decrease in polymerase 2 phosphorylation at 50 to 100 nM after 18 hrs by Western blot analysis; type: cell-based
[10] = Downregulation of Bcr-Abl protein level in mouse 32D cells harboring Bcr-Abl T315I mutant after 18 hrs by Western blot analysis; type: functional, cell-based; method in brief: as §4
KBM5 [11] = assay: Induction of apoptosis in human KBM5 cells harboring Bcr-Abl T315I mutant assessed as PARP cleavage at 50 to 100 uM after 18 hrs by Western blot analysis; type: functional, cell-based
HeLa = assay: Inhibition of RNA polymerase 2 in human HeLa cells assessed as decrease in polymerase 2 phosphorylation at 50 to 100 nM after 18 hrs by Western blot analysis; type: cell-based
KBM5 [12] = assay: Inhibition of RNA polymerase 2 in human KBM5 cells harboring Bcr-Abl T315I mutant assessed as decrease in polymerase 2 phosphorylation after 18 hrs by Western blot analysis; type: cell-based; method in brief: as §4
KBM5 [13] = assay: Induction of apoptosis in human KBM5 cells harboring wild type Bcr-Abl assessed as PARP cleavage at 50 to 100 uM after 18 hrs by Western blot analysis; type: functional, cell-based
[14] = Downregulation of Bcr-Abl protein level in human KBM5 cells harboring Bcr-Abl T315I mutant after 18 hrs by Western blot analysis; type: functional, cell-based; method in brief: as §4
[15] = Downregulation of Bcr-Abl mRNA level in human KBM5 cells harboring wild type Bcr-Abl at 50 to 100 nM after 18 hrs by semi-quantitative RT-PCR analysis; type: functional, cell-based; method in brief: as §3
KBM5 [16] = assay: Inhibition of RNA polymerase 2 in human KBM5 cells harboring wild type Bcr-Abl assessed as decrease in polymerase 2 phosphorylation after 18 hrs by Western blot analysis; type: cell-based; method in brief: as §4
[17] = Downregulation of Bcr-Abl protein level in human KBM5 cells harboring wild type Bcr-Abl after 18 hrs by Western blot analysis; type: functional, cell-based; method in brief: as §4
MEF = assay: Cytotoxicity against MEF after 72 hrs by MTS assay; type: cell-based; settings: Mus musculus
Method in brief: (§5)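 MEF and NHFB fibroblasts cultured in DMEM + 10% FCS. Exposed to increasing concentrations for 72 h. Viability by MTS reagent, optical density at 490 nm.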

HCT-116 = assay: Inhibition of RNA polymerase 2 in human HCT116 cells assessed as decrease in polymerase 2 phosphorylation at 50 to 100 nM after 18 hrs by Western blot analysis; type: cell-based
[18] = Cytotoxicity against NHFB after 72 hrs by MTS assay; set-up: species or system Homo sapiens; method in brief: as §5

Compound | Activity (KBM5 [1]) | pIC50 [2] | pIC50 [3] | solubility [4] | Activity (KBM5 [5]) | also measured
CC(C)[C@]12O[C@H]1[C@@H]1O[C@@]13[C@H]1CCC4=C(COC4=O)[C@@H]1C[C@@H]1O[C@@]13[C@@H]2OC(=O)CNCCN | Active | 6.02 | 6.11 | Soluble | Active | –
CC(C)[C@]12O[C@H]1[C@@H]1O[C@@]13[C@H]1CCC4=C(COC4=O)[C@@H]1C[C@@H]1O[C@@]13[C@@H]2OC(=O)CCl | Active | – | – | – | Active | –
CC(C)[C@]12O[C@H]1[C@@H]1O[C@@]13[C@H]1CCC4=C(COC4=O)[C@@H]1C[C@@H]1O[C@@]13[C@@H]2OC(=O)CNc1ccc(Cl)cc1 | inactive | 6.13 | 5.30 | – | inactive | –
CCN(CC)CC(=O)O[C@@H]1[C@@]2(C(C)C)O[C@H]2[C@@H]2O[C@@]23[C@H]2CCC4=C(COC4=O)[C@@H]2C[C@@H]2O[C@]213 | Active | – | 7.11 | Soluble | Active | –
CC(C)[C@]12O[C@H]1[C@@H]1O[C@@]13[C@H]1CCC4=C(COC4=O)[C@@H]1C[C@@H]1O[C@@]13[C@@H]2OC(=O)CNCCO | Active | 7.71 | 7.74 | Soluble | Active | pIC50 [6]: 7.21; Activity [7]: Active; pIC50 [8]: 7.13; Activity [9]: Dose-dependent effect; inhibition (DU-145): Active; Activity [10]: Dose-dependent effect; Activity (KBM5 [11]): Active; inhibition (HeLa): Active; inhibition (KBM5 [12]): Dose-dependent effect; Activity (KBM5 [13]): Active; Activity [14]: Dose-dependent effect; Activity [15]: Active; inhibition (KBM5 [16]): Dose-dependent effect; Activity [17]: Dose-dependent effect; pIC50 (MEF): 4.98; inhibition (HCT-116): Active; pIC50 [18]: 5.00
CNCC(=O)O[C@@H]1[C@@]2(C(C)C)O[C@H]2[C@@H]2O[C@@]23[C@H]2CCC4=C(COC4=O)[C@@H]2C[C@@H]2O[C@]213 | Active | 6.51 | 6.46 | Soluble | Active | –
CC(C)[C@]12O[C@H]1[C@@H]1O[C@]13[C@]1(O[C@H]1C[C@H]1C4=C(CC[C@@]13C)C(=O)OC4)[C@@H]2O [TRIPTOLIDE] | Active | 8.08 | 7.99 | Insoluble | Active | pIC50 [6]: 7.49; pIC50 [8]: 7.47; pIC50 (MEF): 5.04; pIC50 [18]: 5.06
CC(C)[C@]12O[C@H]1[C@@H]1O[C@@]13[C@H]1CCC4=C(COC4=O)[C@@H]1C[C@@H]1O[C@@]13[C@@H]2OC(=O)CNc1nccc(-c2cccnc2)n1 | Active | 6.67 | 6.53 | Soluble | Active | –
CCCCCCCCCCCCNCC(=O)O[C@@H]1[C@@]2(C(C)C)O[C@H]2[C@@H]2O[C@@]23[C@H]2CCC4=C(COC4=O)[C@@H]2C[C@@H]2O[C@]213 | inactive | 5.98 | 5.27 | – | inactive | –
CC(C)[C@]12O[C@H]1[C@@H]1O[C@@]13[C@H]1CCC4=C(COC4=O)[C@@H]1C[C@@H]1O[C@@]13[C@@H]2OC(=O)CN1CCNCC1 | Active | 6.26 | 6.30 | Soluble | Active | –
CC(C)[C@]12O[C@H]1[C@@H]1O[C@@]13[C@H]1CCC4=C(COC4=O)[C@@H]1C[C@@H]1O[C@@]13[C@@H]2OC(=O)CN | – | 7.93 | 7.72 | – | – | pIC50 [6]: 7.30; pIC50 [8]: 7.36; pIC50 (MEF): 4.95; pIC50 [18]: 4.94
COC(=O)[C@H](C)NCC(=O)O[C@@H]1[C@@]2(C(C)C)O[C@H]2[C@@H]2O[C@@]23[C@H]2CCC4=C(COC4=O)[C@@H]2C[C@@H]2O[C@]213 | Active | 7.85 | 7.73 | Soluble | Active | –
CC(C)[C@]12O[C@H]1[C@@H]1O[C@@]13[C@H]1CCC4=C(COC4=O)[C@@H]1C[C@@H]1O[C@@]13[C@@H]2OC(=O)CN(CCO)CCO | inactive | 5.81 | 5.55 | – | inactive | –
